Assay results taken from ChEMBL document CHEMBL1153478, “Discovery of imidazo[1,2-a]pyridines as potent MCH1R antagonists” (Bioorg Med Chem Lett, 2009).

Experiments:
[1] = biological target: T1, Melanin-concentrating hormone receptor 1 (Homo sapiens, UniProt Q99705); assay: Displacement of [125I]MCH from human MCH1 receptor
Summary of the method: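 Competition binding on membranes from CHO cells expressing human MCH1R, with [125I]-MCH as radioligand displaced by test compounds; IC50 reported as the mean of 2 experiments.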

Brain = assay: Drug level in Sprague-Dawley rat brain at 10 mg/kg, po after 2 hrs; type: ADME, organism-based; design: dose 10 mg/kg, route oral; conditions: in vivo
Summary of the method: (§1)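 Single oral dose of 10 mg/kg given to SD rats. Plasma (µM) and brain (nmol/g) levels were measured 2 h after dosing. Values are means of 3 experiments.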

[2] = biological target: T1, Melanin-concentrating hormone receptor 1; assay: Antagonist activity at human MCH1 receptor expressed in CHO cells assessed as inhibition of MCH-induced intracellular calcium level by FLIPR assay; type: functional, cell-based
[3] = Plasma concentration in Sprague-Dawley rat at 10 mg/kg, po after 2 hrs; type: ADME, organism-based; design: dose 10 mg/kg, route oral; summary of the method: as §1

T1 sequence (Q99705 whole entry): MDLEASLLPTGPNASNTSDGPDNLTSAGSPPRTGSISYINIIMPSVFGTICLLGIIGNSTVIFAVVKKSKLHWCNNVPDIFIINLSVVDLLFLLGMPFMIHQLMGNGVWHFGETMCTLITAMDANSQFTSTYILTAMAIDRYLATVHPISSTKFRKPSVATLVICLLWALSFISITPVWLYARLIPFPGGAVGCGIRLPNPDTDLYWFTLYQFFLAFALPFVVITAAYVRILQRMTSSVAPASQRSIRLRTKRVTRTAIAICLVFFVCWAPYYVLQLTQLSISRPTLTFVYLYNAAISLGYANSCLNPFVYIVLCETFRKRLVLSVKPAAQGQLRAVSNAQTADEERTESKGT

CC(C)(C)c1cn2cc(NC(=O)c3ccc(-c4ccc(C(F)(F)F)cc4)cc3)ccc2n1
IC50 [1]: 7.1 nM

Cc1c(C2CC2)nc2ccc(NC(=O)c3ccc(-c4cnc(C(F)(F)F)nc4)cc3)cn12
IC50 [1]: 160 nM

CCc1c(C2CC2)nc2ccc(NC(=O)c3ccc(-c4ccc(C(F)(F)F)cc4)cc3)cn12
IC50 [1]: 20 nM

CC(=O)N(C)Cc1cn2cc(NC(=O)c3ccc(-c4ccc(C(F)(F)F)cc4)cc3)ccc2n1
IC50 [1]: 35 nM

Cc1c(C2CC2)nc2ccc(NC(=O)c3ccc(-c4ccc(F)nc4)cc3)cn12
Drug uptake (Brain): 2.5 nmol/g | IC50 [2]: 20 nM | IC50 [1]: 4.4 nM | concentration at 2 h [3]: 5 µM

Cc1c(C2CC2)nc2ccc(NC(=O)c3ccc(-c4ccccn4)cc3)cn12
IC50 [2]: 26 nM

CC(O)c1c(C2CC2)nc2ccc(NC(=O)c3ccc(-c4ccc(C(F)(F)F)cc4)cc3)cn12 (stereo not given)
IC50 [1]: 330 nM

CCCc1cn2cc(NC(=O)c3ccc(-c4ccc(C(F)(F)F)cc4)cc3)ccc2n1
IC50 [1]: 11 nM

CC(O)c1cn2cc(NC(=O)c3ccc(-c4ccc(C(F)(F)F)cc4)cc3)ccc2n1 (stereo not given)
IC50 [1]: 30 nM

O=C(Nc1ccc2nc(C3CC3)cn2c1)c1ccc(-c2ccc(C(F)(F)F)cn2)cc1
IC50 [1]: 8.2 nM

O=C(Nc1ccc2nc(C3CC3)cn2c1)c1ccc(-c2ccccn2)cc1
IC50 [1]: 140 nM

CC(C)c1cn2cc(NC(=O)c3ccc(-c4ccc(C(F)(F)F)cc4)cc3)ccc2n1
IC50 [1]: 5.4 nM

O=C(Nc1ccc2nc(C3CC3)cn2c1)c1ccc(-c2ccc(C(F)(F)F)cc2)cc1
IC50 [1]: 5.6 nM

Cc1cn2cc(NC(=O)c3ccc(-c4ccc(C(F)(F)F)cc4)cc3)ccc2n1
IC50 [1]: 4.6 nM

Cc1c(C2CC2)nc2ccc(NC(=O)c3ccc(-c4ccc(F)nc4)nc3)cn12
IC50 [2]: 217 nM | IC50 [1]: 61 nM

Cc1c(C2CC2)nc2ccc(NC(=O)c3ncc(-c4ccc(F)cc4)cn3)cn12
IC50 [2]: 29 nM | IC50 [1]: 6.8 nM

Cc1c(C2CC2)nc2ccc(NC(=O)c3ccc(-c4ccc(F)cn4)cc3)cn12
IC50 [2]: 90 nM | IC50 [1]: 5.4 nM

Cc1c(C2CC2)nc2ccc(NC(=O)c3ccc(-c4ccc(F)nc4)cn3)cn12
IC50 [2]: 121 nM | IC50 [1]: 44 nM

CC(C)(O)c1cn2cc(NC(=O)c3ccc(-c4ccc(C(F)(F)F)cc4)cc3)ccc2n1
IC50 [1]: 17 nM

Cc1c(C2CC2)nc2ccc(NC(=O)c3ccc(-c4ccc(F)cc4)cn3)cn12
IC50 [2]: 59 nM

O=C(Nc1ccc2nccn2c1)c1ccc(-c2ccc(C(F)(F)F)cc2)cc1
IC50 [1]: 300 nM

CC(=O)c1c(C2CC2)nc2ccc(NC(=O)c3ccc(-c4ccc(C(F)(F)F)cc4)cc3)cn12
IC50 [1]: 320 nM

Cc1c(C2CC2)nc2ccc(NC(=O)c3ccc(-c4ccc(C(F)(F)F)cn4)cc3)cn12
Drug uptake (Brain): 1.6 nmol/g | IC50 [2]: 1000 nM | IC50 [1]: 3.5 nM | concentration at 2 h [3]: 1.4 µM

O=C(Nc1ccc2nc(C3CC3)c(C3CC3)n2c1)c1ccc(-c2ccc(C(F)(F)F)cc2)cc1
IC50 [1]: 260 nM

O=C(Nc1ccc2nc(C3CC3)c(CO)n2c1)c1ccc(-c2ccc(C(F)(F)F)cc2)cc1
IC50 [1]: 11 nM

Cc1c(C2CC2)nc2ccc(NC(=O)c3ccc(-c4ccc(F)cc4)nc3)cn12
IC50 [2]: 94 nM | IC50 [1]: 4 nM

CCOC(=O)c1cn2cc(NC(=O)c3ccc(-c4ccc(C(F)(F)F)cc4)cc3)ccc2n1
IC50 [1]: > 1000 nM

COc1ccc(-c2ccc(C(=O)Nc3ccc4nc(C5CC5)c(C)n4c3)cc2)nc1
IC50 [2]: 122 nM | IC50 [1]: 6 nM

O=C(Nc1ccc2nc(CO)cn2c1)c1ccc(-c2ccc(C(F)(F)F)cc2)cc1
IC50 [1]: 130 nM

Cc1c(C2CC2)nc2ccc(NC(=O)c3ncc(-c4ccc(F)nc4)cn3)cn12
IC50 [2]: 164 nM | IC50 [1]: 102 nM

Cc1c(C2CC2)nc2ccc(NC(=O)c3ccc(-c4ccc(C(F)(F)F)cc4)cc3)cn12
IC50 [1]: 4.8 nM

Cc1ccc(-c2ccc(C(=O)Nc3ccc4nc(C5CC5)c(C)n4c3)cc2)nc1
IC50 [2]: 85 nM | IC50 [1]: 4.8 nM

Cc1c(C2CC2)nc2ccc(NC(=O)c3ccc(-c4ccc(S(C)(=O)=O)cn4)cc3)cn12
IC50 [2]: 94 nM | IC50 [1]: 48 nM

CN(C)Cc1cn2cc(NC(=O)c3ccc(-c4ccc(C(F)(F)F)cc4)cc3)ccc2n1
IC50 [1]: 83 nM

Cc1c(C2CC2)nc2ccc(NC(=O)c3cnc(-c4ccc(F)cc4)cn3)cn12
IC50 [2]: 70 nM | IC50 [1]: 2.5 nM

Cc1c(C2CC2)nc2ccc(NC(=O)c3ccc(-c4ccc(Cl)cn4)cc3)cn12
IC50 [2]: 100 nM | IC50 [1]: 2.2 nM

Cc1c(C2CC2)nc2ccc(NC(=O)c3ccc(-c4ccc(C(F)(F)F)nc4)cc3)cn12
IC50 [2]: 109 nM | IC50 [1]: 4 nM
